From ChEMBL document CHEMBL5724801, “EUbOPEN Chemogenomics Library - Multiplex” (2024)
Values joined by “and” are separate entries in the source; they are usually repeats but may differ in a detail not shown here. Equal entries are not always repeated.

System: Fibroblast
Experiment: Multiplex assay against human fibroblast
Assay type: toxicity, cell-based
Outline: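 Tubulin, mitochondrial-mass and membrane-permeability phenotypes are per cents of healthy-nucleus cells. Cells were gated by CellPathfinder machine learning into Hoechst high-intensity objects or normal cells, normal cells into healthy, pyknosed or fragmented nuclei, and pyknosed cells into mitotic or apoptotic. Before that, live cells stained at seeding with Hoechst33342, BioTracker Green Microtubule Cytoskeleton Dye, MitoTracker Red and Annexin V Alexa Fluor 680 were imaged on a CQ1 microscope at 37°C and 5% CO2 after compound addition.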

[1] = 12 h, 1 µM, compound concentration 1 uM
[2] = 12 h, 10 µM, compound concentration 10 uM
[3] = 24 h, 1 µM, compound concentration 1 uM
[4] = 24 h, 10 µM, compound concentration 10 uM
[5] = 48 h, 1 µM, compound concentration 1 uM
[6] = 48 h, 10 µM, compound concentration 10 uM

SMILES: CN[C@@H](C)C(=O)N[C@H](C(=O)N1CCC[C@H]1C(=O)Nc1snnc1-c1ccccc1)C1CCCCC1 [GDC-0152]
- Population Apoptotic (%) [1]: 70% and 33%
- Population Fragmented Nuclei (%) [1]: 14% and 16%
- Population Healthy Nuclei (%) [1]: 68% and 56%
- Population Hoechst High Intensity Objects (%) [1]: 4% and 6%
- Population Membrane Permeable-Phenotype (%) [1]: 1% and 6%
- Population Mitochondria Different-Phenotype (%) [1]: 6% and 9%
- Population Mitotic Cells (%) [1]: 30% and 66%
- Population Normal (%) [1]: 95% and 93%
- Population Pyknosed Nuclei (%) [1]: 16% and 26%
- Population Tubulin-Different-Phenotype (%) [1]: 38% and 62%
- Total Cell Count [1]: 127 and 121
- Population Apoptotic (%) [2]: 38% and 24%
- Population Fragmented Nuclei (%) [2]: 17% and 26%
- Population Healthy Nuclei (%) [2]: 59% and 34%
- Population Hoechst High Intensity Objects (%) [2]: 6% and 10%
- Population Membrane Permeable-Phenotype (%) [2]: 0%
- Population Mitochondria Different-Phenotype (%) [2]: 13% and 10%
- Population Mitotic Cells (%) [2]: 61% and 75%
- Population Normal (%) [2]: 93% and 90%
- Population Pyknosed Nuclei (%) [2]: 22% and 39%
- Population Tubulin-Different-Phenotype (%) [2]: 80% and 65%
- Total Cell Count [2]: 144 and 150
- Population Apoptotic (%) [3]: 60% and 37%
- Population Fragmented Nuclei (%) [3]: 20% and 22%
- Population Healthy Nuclei (%) [3]: 63% and 55%
- Population Hoechst High Intensity Objects (%) [3]: 2% and 9%
- Population Membrane Permeable-Phenotype (%) [3]: 1% and 2%
- Population Mitochondria Different-Phenotype (%) [3]: 1% and 11%
- Population Mitotic Cells (%) [3]: 40% and 62%
- Population Normal (%) [3]: 97% and 90%
- Population Pyknosed Nuclei (%) [3]: 16% and 22%
- Population Tubulin-Different-Phenotype (%) [3]: 30% and 61%
- Total Cell Count [3]: 123 and 133
- Population Apoptotic (%) [4]: 67% and 41%
- Population Fragmented Nuclei (%) [4]: 14% and 33%
- Population Healthy Nuclei (%) [4]: 58% and 34%
- Population Hoechst High Intensity Objects (%) [4]: 5% and 8%
- Population Membrane Permeable-Phenotype (%) [4]: 0% and 16%
- Population Mitochondria Different-Phenotype (%) [4]: 21% and 22%
- Population Mitotic Cells (%) [4]: 32% and 58%
- Population Normal (%) [4]: 94% and 91%
- Population Pyknosed Nuclei (%) [4]: 26% and 31%
- Population Tubulin-Different-Phenotype (%) [4]: 83% and 68%
- Total Cell Count [4]: 135 and 157
- Population Apoptotic (%) [5]: 47% and 57%
- Population Fragmented Nuclei (%) [5]: 23% and 38%
- Population Healthy Nuclei (%) [5]: 60% and 44%
- Population Hoechst High Intensity Objects (%) [5]: 1% and 5%
- Population Membrane Permeable-Phenotype (%) [5]: 0% and 2%
- Population Mitotic Cells (%) [5]: 52% and 42%
- Population Normal (%) [5]: 98% and 94%
- Population Pyknosed Nuclei (%) [5]: 16% and 17%
- Population Tubulin-Different-Phenotype (%) [5]: 48% and 67%
- Total Cell Count [5]: 132 and 159
- Population Apoptotic (%) [6]: 76% and 44%
- Population Fragmented Nuclei (%) [6]: 23% and 39%
- Population Healthy Nuclei (%) [6]: 45% and 42%
- Population Hoechst High Intensity Objects (%) [6]: 6%
- Population Membrane Permeable-Phenotype (%) [6]: 0% and 19%
- Population Mitochondria Different-Phenotype (%) [6]: 22% and 17%
- Population Mitotic Cells (%) [6]: 23% and 55%
- Population Normal (%) [6]: 93%
- Population Pyknosed Nuclei (%) [6]: 31% and 18%
- Population Tubulin-Different-Phenotype (%) [6]: 81% and 88%
- Total Cell Count [6]: 145 and 159

SMILES: CSc1nc(NC2CCCC2)c([N+](=O)[O-])c(NC2CCCC2)n1 [GS-39783]
- Population Apoptotic (%) [1]: 50% and 39%
- Population Fragmented Nuclei (%) [1]: 16% and 28%
- Population Healthy Nuclei (%) [1]: 66% and 46%
- Population Hoechst High Intensity Objects (%) [1]: 3% and 5%
- Population Membrane Permeable-Phenotype (%) [1]: 2% and 10%
- Population Mitochondria Different-Phenotype (%) [1]: 6% and 10%
- Population Mitotic Cells (%) [1]: 50% and 60%
- Population Normal (%) [1]: 96% and 94%
- Population Pyknosed Nuclei (%) [1]: 16% and 25%
- Population Tubulin-Different-Phenotype (%) [1]: 29% and 57%
- Total Cell Count [1]: 137 and 135
- Population Apoptotic (%) [2]: 54% and 36%
- Population Fragmented Nuclei (%) [2]: 16% and 25%
- Population Healthy Nuclei (%) [2]: 62% and 52%
- Population Hoechst High Intensity Objects (%) [2]: 5% and 6%
- Population Membrane Permeable-Phenotype (%) [2]: 0% and 4%
- Population Mitotic Cells (%) [2]: 45% and 63%
- Population Normal (%) [2]: 94% and 93%
- Population Pyknosed Nuclei (%) [2]: 21%
- Population Tubulin-Different-Phenotype (%) [2]: 39% and 70%
- Total Cell Count [2]: 184 and 165
- Population Apoptotic (%) [3]: 30% and 32%
- Population Fragmented Nuclei (%) [3]: 12% and 31%
- Population Healthy Nuclei (%) [3]: 69% and 44%
- Population Hoechst High Intensity Objects (%) [3]: 2%
- Population Membrane Permeable-Phenotype (%) [3]: 3% and 10%
- Population Mitochondria Different-Phenotype (%) [3]: 4% and 12%
- Population Mitotic Cells (%) [3]: 69% and 67%
- Population Normal (%) [3]: 97%
- Population Pyknosed Nuclei (%) [3]: 17% and 23%
- Population Tubulin-Different-Phenotype (%) [3]: 27% and 60%
- Total Cell Count [3]: 132 and 133
- Population Apoptotic (%) [4]: 58% and 36%
- Population Fragmented Nuclei (%) [4]: 17% and 25%
- Population Healthy Nuclei (%) [4]: 65% and 52%
- Population Hoechst High Intensity Objects (%) [4]: 2% and 7%
- Population Membrane Permeable-Phenotype (%) [4]: 0% and 6%
- Population Mitochondria Different-Phenotype (%) [4]: 4% and 10%
- Population Mitotic Cells (%) [4]: 41% and 63%
- Population Normal (%) [4]: 97% and 92%
- Population Pyknosed Nuclei (%) [4]: 17% and 21%
- Population Tubulin-Different-Phenotype (%) [4]: 33% and 57%
- Total Cell Count [4]: 172 and 164
- Population Apoptotic (%) [5]: 70% and 33%
- Population Fragmented Nuclei (%) [5]: 22% and 41%
- Population Healthy Nuclei (%) [5]: 69% and 44%
- Population Hoechst High Intensity Objects (%) [5]: 4% and 3%
- Population Mitochondria Different-Phenotype (%) [5]: 5% and 14%
- Population Mitotic Cells (%) [5]: 30% and 66%
- Population Normal (%) [5]: 95% and 96%
- Population Pyknosed Nuclei (%) [5]: 7% and 14%
- Population Tubulin-Different-Phenotype (%) [5]: 29% and 60%
- Total Cell Count [5]: 134 and 129
- Population Apoptotic (%) [6]: 66% and 60%
- Population Fragmented Nuclei (%) [6]: 19% and 40%
- Population Healthy Nuclei (%) [6]: 65% and 46%
- Population Hoechst High Intensity Objects (%) [6]: 2% and 6%
- Population Membrane Permeable-Phenotype (%) [6]: 1% and 6%
- Population Mitochondria Different-Phenotype (%) [6]: 5% and 7%
- Population Mitotic Cells (%) [6]: 33% and 40%
- Population Normal (%) [6]: 97% and 93%
- Population Pyknosed Nuclei (%) [6]: 14% and 13%
- Population Tubulin-Different-Phenotype (%) [6]: 41% and 60%
- Total Cell Count [6]: 168 and 193

SMILES: CC(C)c1noc(N2CCC(COc3ccc(-c4ccc(S(C)(=O)=O)cc4)nc3)CC2)n1 [GSK-1292263]
- Population Apoptotic (%) [1]: 38% and 29%
- Population Fragmented Nuclei (%) [1]: 14% and 18%
- Population Healthy Nuclei (%) [1]: 74% and 50%
- Population Hoechst High Intensity Objects (%) [1]: 2% and 6%
- Population Membrane Permeable-Phenotype (%) [1]: 0% and 4%
- Population Mitochondria Different-Phenotype (%) [1]: 1% and 5%
- Population Mitotic Cells (%) [1]: 61% and 70%
- Population Normal (%) [1]: 97% and 93%
- Population Pyknosed Nuclei (%) [1]: 11% and 31%
- Population Tubulin-Different-Phenotype (%) [1]: 21% and 41%
- Total Cell Count [1]: 189 and 149
- Population Apoptotic (%) [2]: 39% and 35%
- Population Healthy Nuclei (%) [2]: 65% and 45%
- Population Hoechst High Intensity Objects (%) [2]: 3% and 2%
- Population Membrane Permeable-Phenotype (%) [2]: 1% and 6%
- Population Mitochondria Different-Phenotype (%) [2]: 5% and 10%
- Population Mitotic Cells (%) [2]: 60% and 64%
- Population Normal (%) [2]: 96% and 97%
- Population Pyknosed Nuclei (%) [2]: 26% and 27%
- Population Tubulin-Different-Phenotype (%) [2]: 39% and 61%
- Total Cell Count [2]: 162 and 145
- Population Apoptotic (%) [3]: 50% and 44%
- Population Fragmented Nuclei (%) [3]: 9% and 20%
- Population Healthy Nuclei (%) [3]: 78% and 53%
- Population Hoechst High Intensity Objects (%) [3]: 3% and 7%
- Population Membrane Permeable-Phenotype (%) [3]: 1% and 4%
- Population Mitochondria Different-Phenotype (%) [3]: 0% and 2%
- Population Mitotic Cells (%) [3]: 50% and 55%
- Population Normal (%) [3]: 96% and 92%
- Population Pyknosed Nuclei (%) [3]: 11% and 25%
- Population Tubulin-Different-Phenotype (%) [3]: 17% and 41%
- Total Cell Count [3]: 182 and 142
- Population Apoptotic (%) [4]: 52% and 46%
- Population Fragmented Nuclei (%) [4]: 12% and 21%
- Population Healthy Nuclei (%) [4]: 67% and 55%
- Population Hoechst High Intensity Objects (%) [4]: 2% and 3%
- Population Membrane Permeable-Phenotype (%) [4]: 1% and 10%
- Population Mitochondria Different-Phenotype (%) [4]: 5% and 10%
- Population Mitotic Cells (%) [4]: 47% and 53%
- Population Normal (%) [4]: 97% and 96%
- Population Pyknosed Nuclei (%) [4]: 20% and 23%
- Population Tubulin-Different-Phenotype (%) [4]: 50% and 56%
- Total Cell Count [4]: 168 and 123
- Population Apoptotic (%) [5]: 66% and 54%
- Population Fragmented Nuclei (%) [5]: 19% and 27%
- Population Healthy Nuclei (%) [5]: 74% and 47%
- Population Hoechst High Intensity Objects (%) [5]: 3% and 8%
- Population Membrane Permeable-Phenotype (%) [5]: 0% and 13%
- Population Mitochondria Different-Phenotype (%) [5]: 1% and 4%
- Population Mitotic Cells (%) [5]: 33% and 45%
- Population Normal (%) [5]: 96% and 91%
- Population Tubulin-Different-Phenotype (%) [5]: 22% and 55%
- Total Cell Count [5]: 193 and 156
- Population Apoptotic (%) [6]: 63% and 50%
- Population Fragmented Nuclei (%) [6]: 13% and 31%
- Population Healthy Nuclei (%) [6]: 65% and 51%
- Population Hoechst High Intensity Objects (%) [6]: 2% and 0%
- Population Membrane Permeable-Phenotype (%) [6]: 0% and 9%
- Population Mitochondria Different-Phenotype (%) [6]: 8% and 14%
- Population Mitotic Cells (%) [6]: 36% and 50%
- Population Normal (%) [6]: 97% and 100%
- Population Pyknosed Nuclei (%) [6]: 20% and 17%
- Population Tubulin-Different-Phenotype (%) [6]: 48% and 76%
- Total Cell Count [6]: 164 and 125
